Calls of active or inactive are those of the source. No cut-off for these calls is given here.

The subject of experiment [1] is Rattus norvegicus. In words: Antidiabetic activity in streptozotocin-nicotinamide-induced NIDDM Wistar rat model assessed as reduction in blood glucose level at 5 mg/kg administered intragastrically measured at 1 hr post dose relative to control. The class given is functional. Further details: scale not given: the % may be the effect or the level left. Conditions: route intragastric. A digest of the protocol:
(§1)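 Streptozotocin–nicotinamide-induced diabetic rats received one intragastric dose (test agent 50 mg/Kg; glibenclamide 5 mg/Kg as hypoglycemic control). Blood glucose was sampled at 0, 1, 3, 5 and 7 h after dosing. Change was expressed as percentage variation of glycemia from zero hour, negative meaning a decrease. Values are mean ± SEM (n = 6), compared with a control group.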

Experiment [2] deals with Rattus norvegicus. In words: Antidiabetic activity in streptozotocin-nicotinamide-induced NIDDM Wistar rat model assessed as reduction in blood glucose level at 5 mg/kg administered intragastrically measured at 7 hrs post dose relative to control. The class given is functional. Also noted: scale not given: the % may be the effect or the level left. Particulars: route intragastric. A digest of the protocol: as §1

In experiment [3] the test system is Rattus norvegicus. Briefly: Antidiabetic activity in streptozotocin-nicotinamide-induced NIDDM Wistar rat model assessed as reduction in blood glucose level at 5 mg/kg administered intragastrically measured at 5 hrs post dose relative to control. The class given is functional. Also noted: scale not given: the % may be the effect or the level left. Conditions: route intragastric. A digest of the protocol:
as §1

For experiment [4], the system named is Rattus norvegicus. Briefly: Antidiabetic activity in streptozotocin-nicotinamide-induced NIDDM Wistar rat model assessed as reduction in blood glucose level at 5 mg/kg administered intragastrically measured at 3 hrs post dose relative to control. In kind it is functional. Also noted: scale not given: the % may be the effect or the level left. Particulars: route intragastric. A digest of the protocol:
as §1

Experiment [5] deals with 3T3-L1. In words: Increase in PPARalpha mRNA expression mouse 3T3L1 cells at 10 uM after 24 hrs by SYBR Green-based expression analysis relative to control. The class given is functional, cell-based.
Experiment [6] concerns 3T3-L1. In words: Increase in Glut-4 mRNA expression mouse 3T3L1 cells at 10 uM after 24 hrs by SYBR Green-based expression analysis relative to control. The class given is functional.
Experiment [7] has as its system Rattus norvegicus. Briefly: Antidiabetic activity in streptozotocin-nicotinamide-induced NIDDM Wistar rat model assessed as reduction in blood glucose level at 50 mg/kg administered intragastrically measured at 3 hrs post dose relative to control. In kind it is functional. Further details: scale not given: the % may be the effect or the level left. Particulars: route intragastric. A digest of the protocol:
as §1

Experiment [8] deals with 3T3-L1. In words: Increase in PPARgamma mRNA expression mouse 3T3L1 cells at 10 uM after 24 hrs by SYBR Green-based expression analysis relative to control. In kind it is functional.
Experiment [9] concerns Rattus norvegicus. Briefly: Antidiabetic activity in streptozotocin-nicotinamide-induced NIDDM Wistar rat model assessed as reduction in blood glucose level at 50 mg/kg administered intragastrically measured at 5 hrs post dose relative to control. In kind it is functional. Conditions: route intragastric. Also noted: scale not given: the % may be the effect or the level left. An outline of the steps:
as §1

Experiment [10] concerns Rattus norvegicus. Briefly: Antidiabetic activity in streptozotocin-nicotinamide-induced NIDDM Wistar rat model assessed as reduction in blood glucose level at 50 mg/kg administered intragastrically measured at 1 hr post dose relative to control. Further details: scale not given: the % may be the effect or the level left. Particulars: route intragastric. In kind it is functional. A digest of the protocol: as §1

Experiment [11] has as its system Rattus norvegicus. In words: Antidiabetic activity in streptozotocin-nicotinamide-induced NIDDM Wistar rat model assessed as reduction in blood glucose level at 50 mg/kg administered intragastrically measured at 7 hrs post dose relative to control. The class given is functional. Also noted: scale not given: the % may be the effect or the level left. Conditions: route intragastric. An outline of the steps:
as §1

On to `COc1ccc(Cl)cc1C(=O)NCCc1ccc(S(=O)(=O)NC(=O)NC2CCCCC2)cc1` [GLYBURIDE], for which the Activity with Rattus norvegicus [1] is 20.5%; in the experiment with Rattus norvegicus [2] it was 43.6%; with Rattus norvegicus [3], 37.5%; in the experiment on Rattus norvegicus [4], 36.3%.

For the compound `CCOC(=O)COc1ccc(NC(=O)COc2ccc(/C=C3\SC(=O)NC3=O)cc2)cc1`, the outcome in the experiment with 3T3-L1 [5] was inactive. Also, the “fold change (FC)” value in the experiment with 3T3-L1 [6] and with 3T3-L1 [8] was 2 in each case. Moreover, the Activity amounted to 20.5% in the experiment on Rattus norvegicus [7], 36.7% in the experiment on Rattus norvegicus [9], 4.4% with Rattus norvegicus [10] and 31% with Rattus norvegicus [11].

Take `O=C(O)COc1ccc(NC(=O)COc2ccc(/C=C3\SC(=O)NC3=O)cc2)cc1`: in the experiment with 3T3-L1 [5], the result was inactive. The “fold change (FC)” value in the experiment with 3T3-L1 [6] and with 3T3-L1 [8] was 2 each time.
